# Key:
# [1] = molecular target: T1, 5-hydroxytryptamine receptor 1A (Rattus norvegicus, UniProt P19327); experiment: In vitro ability to displace [3H]8-OH-DPAT from 5-hydroxytryptamine 1A receptor sites of rat brain cortex.
# T1 sequence (P19327 whole entry): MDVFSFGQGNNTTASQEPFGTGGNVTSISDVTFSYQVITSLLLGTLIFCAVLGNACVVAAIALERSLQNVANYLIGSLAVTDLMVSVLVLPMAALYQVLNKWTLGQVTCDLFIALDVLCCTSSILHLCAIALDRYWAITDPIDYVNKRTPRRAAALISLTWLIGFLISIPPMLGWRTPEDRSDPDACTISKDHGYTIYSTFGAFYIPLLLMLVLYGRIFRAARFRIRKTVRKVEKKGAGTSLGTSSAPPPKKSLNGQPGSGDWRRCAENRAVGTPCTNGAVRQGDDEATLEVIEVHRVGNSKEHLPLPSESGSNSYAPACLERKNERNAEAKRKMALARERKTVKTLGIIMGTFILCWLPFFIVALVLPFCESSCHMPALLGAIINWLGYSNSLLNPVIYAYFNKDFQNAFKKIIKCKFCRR
# Outline: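 Male Wistar rat cerebral cortex membranes in 50 mM Tris-HCl with 4 mM CaCl2, 0.1% ascorbate and 10 μM pargyline. Nonspecific binding defined with 10 μM 5-HT. Read by filtration and scintillation counting. Twelve displacer concentrations, triplicate samples, two experiments. IC50/Ki obtained by nonlinear regression.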
# [2] = molecular target: Adrenergic receptor alpha-1 (Oryctolagus cuniculus); experiment: Antagonistic activity at Alpha-1 adrenergic receptor was performed on ring segments of rabbit thoracic aorta contracted by noradrenaline.
SMILES,Ki [1] [nM],pA2 [2]
COc1ccccc1N1CCN(CCCCNC(=O)c2cccs2)CC1,2.34,9.16
COc1ccccc1N1CCN(CCNC(=O)c2sccc2C)CC1,3.09,
COc1ccccc1N1CCN(CCNC(=O)C2CCCC2)CC1,4.68,
COc1ccccc1N1CCN(CCCCNC(=O)c2cccn2C)CC1.O=C(O)/C=C/C(=O)O,0.74,7.72
COc1ccccc1N1CCN(CCNC(=O)c2ccsc2)CC1,6.83,< 7
COc1ccccc1N1CCN(CCNC(=O)C2CCC3CCCC32)CC1 (stereo not given),0.24,
COc1ccccc1N1CCN(CCCCNC(=O)C2CC3CCC2C3)CC1 (stereo not given),0.23,
COc1ccccc1N1CCN(CCCCNC(=O)C2CCC3CCCC32)CC1 (stereo not given),0.63,
COc1ccccc1N1CCN(CCCCNC(=O)C2CC3C=CC2C3)CC1 (stereo not given),0.38,8.53
COc1ccccc1N1CCN(CCNC(=O)C2CC3C=CC2C3)CC1 (stereo not given),0.27,
COc1ccccc1N1CCN(CCCCNC(=O)c2sccc2C)CC1,1.53,
COc1ccccc1N1CCN(CCCNC(=O)C2CCC3CCCC32)CC1 (stereo not given),11.6,
COc1ccccc1N1CCN(CCNC(=O)c2cccn2C)CC1,1.19,< 7
COc1ccccc1N1CCN(CCCCNC(=O)c2cccnc2)CC1,25.2,
COc1ccccc1N1CCN(CCCCNC(=O)c2ccco2)CC1,55.7,
COc1ccccc1N1CCN(CCNC(=O)c2ccc(C)s2)CC1,2.29,
COc1ccccc1N1CCN(CCCCNC(=O)c2sccc2OC)CC1,32.1,
COc1ccccc1N1CCN(CCNC(=O)C2CC3CCC2C3)CC1 (stereo not given),0.12,
COc1ccccc1N1CCN(CCCNC(=O)c2cccnc2)CC1,321,
COc1ccccc1N1CCN(CCCCNC(=O)Cc2ccsc2)CC1,17.5,
COc1ccccc1N1CCN(CCNC(=O)c2ccc[nH]2)CC1,20.3,
COc1ccccc1N1CCN(CCCNC(=O)c2ccc[nH]2)CC1,201,
COc1ccccc1N1CCN(CCCCNC(=O)c2ccc[nH]2)CC1,12.5,
COc1ccccc1N1CCN(CCCCNC(=O)c2ccc(C)s2)CC1,3.8,< 7
COc1ccccc1N1CCN(CCCCNC(=O)C2CCCC2)CC1,1.88,
COc1ccccc1N1CCN(CCCCNC(=O)c2sccc2Cl)CC1,3.34,
COc1ccccc1N1CCN(CCNC(=O)c2cccnc2)CC1,362,
COc1ccccc1N1CCN(CCCCNC(=O)c2ccsc2)CC1,2.2,
COc1ccccc1N1CCN(CCNC(=O)Cc2ccsc2)CC1,32.3,
